Measurements taken from ChEMBL document CHEMBL1154892, “Saponins and polyphenols from Fadogia ancylantha (makoni tea)” (J Nat Prod, 2010).
≈ marks a conversion by molar mass, not a printed value. Calls of active or inactive are those of the source. The calls are words filed in the database; no cut-off is given here.

Key:
[1] = test system: Radical scavenging activity; assay: Antioxidant activity assessed as DPPH radical scavenging activity after 10 mins; format: functional
Method in brief: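 Methanolic sample solution added to DPPH solution (0.025 g/L in MeOH, prepared daily); vehicle alone in control tubes; absorbance read at 515 nm 10 min after start. α-Tocopherol positive control. Triplicate runs; EC50 calculated by Litchfield and Wilcoxon method.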

Staphylococcus aureus [2] = assay: Antibacterial activity against Staphylococcus aureus ATCC 6538 after 24 hrs by broth microdilution method; format: functional; settings: ATCC 6538, 24 h
Method in brief: (§1)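 Broth microdilution in 96-well plates, in duplicate, following NCCLS (2001); ATCC Gram-positive and Gram-negative bacteria, a yeast and a mold. MIC taken as lowest concentration inhibiting microbial growth after 24 h.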

[3] = test system: Staphylococcus epidermidis; assay: Antibacterial activity against Staphylococcus epidermidis ATCC 12228 after 24 hrs by broth microdilution method; format: functional; settings: ATCC 12228, 24 h; method in brief: as §1
Bacillus spizizenii [4] = assay: Antibacterial activity against Bacillus spizizenii ATCC 6633 after 24 hrs by broth microdilution method; format: functional; settings: ATCC 6633, 24 h; method in brief: as §1
Pseudomonas aeruginosa [5] = assay: Antibacterial activity against Pseudomonas aeruginosa ATCC 9027 after 24 hrs by broth microdilution method; format: functional; method in brief: as §1
Escherichia coli [6] = assay: Antibacterial activity against Escherichia coli ATCC 8739 after 24 hrs by broth microdilution method; format: functional; method in brief: as §1
Candida albicans [7] = assay: Antifungal activity against Candida albicans ATCC 10231 after 24 hrs by broth microdilution method; format: functional; settings: ATCC 10231, 24 h; method in brief: as §1
Aspergillus niger [8] = assay: Antifungal activity against Aspergillus niger ATCC 16404 after 24 hrs by broth microdilution method; format: functional; settings: ATCC 16404, 24 h; method in brief: as §1
Staphylococcus aureus [9] = assay: Antibacterial activity against Staphylococcus aureus ATCC 6538 after 48 hrs by broth microdilution method; format: functional; settings: ATCC 6538, 48 h
Method in brief: (§2)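 Broth microdilution in 96-well plates, in duplicate, per NCCLS (2001), ATCC strains. MBC taken as lowest concentration at which no microbial cell survived after 48 h incubation (bacteria) or 5 days (yeast and mold).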

[10] = test system: Staphylococcus epidermidis; assay: Antibacterial activity against Staphylococcus epidermidis ATCC 12228 after 48 hrs by broth microdilution method; format: functional; settings: ATCC 12228, 48 h; method in brief: as §2
Bacillus spizizenii [11] = assay: Antibacterial activity against Bacillus spizizenii ATCC 6633 after 48 hrs by broth microdilution method; format: functional; settings: ATCC 6633, 48 h; method in brief: as §2
Pseudomonas aeruginosa [12] = assay: Antibacterial activity against Pseudomonas aeruginosa ATCC 9027 after 48 hrs by broth microdilution method; format: functional; method in brief: as §2
Escherichia coli [13] = assay: Antibacterial activity against Escherichia coli ATCC 8739 after 48 hrs by broth microdilution method; format: functional, organism-based; method in brief: as §2
Candida albicans [14] = assay: Antifungal activity against Candida albicans ATCC 10231 after 5 days by broth microdilution method; format: functional; method in brief: as §2
Aspergillus niger [15] = assay: Antifungal activity against Aspergillus niger ATCC 16404 after 5 days by broth microdilution method; format: functional; method in brief: as §2

Row | Compound | EC50 [1] [µg/mL] | MIC (Staphylococcus aureus [2]) [µg/mL] | MIC [3] [µg/mL] | MIC (Bacillus spizizenii [4]) [µg/mL] | MIC (Pseudomonas aeruginosa [5]; ATCC 9027, 24 h) [µg/mL] | MIC (Escherichia coli [6]) | MIC (Candida albicans [7]) [µg/mL] | MIC (Aspergillus niger [8]) [µg/mL] | MIC (Pseudomonas aeruginosa [5]) | MIC (Escherichia coli [6]; ATCC 8739, 24 h) [µg/mL] | MBC (Staphylococcus aureus [9]) [µg/mL] | MBC [10] [µg/mL] | MBC (Bacillus spizizenii [11]) [µg/mL] | MBC (Pseudomonas aeruginosa [12]) | MBC (Escherichia coli [13]) | MBC (Candida albicans [14]) | MBC (Aspergillus niger [15]) | MBC (Pseudomonas aeruginosa [12]; ATCC 9027, 48 h) [µg/mL] | MBC (Candida albicans [14]; ATCC 10231, 120 h) [µg/mL] | MBC (Aspergillus niger [15]; ATCC 16404, 120 h) [µg/mL]
1 | O=c1cc(-c2ccc(O)c(O)c2)oc2cc(O[C@@H]3O[C@H](CO)[C@@H](O)[C@H](O)[C@H]3O)ccc12 | 28.4 (≈ 0.0657 mM) | 2000 (≈ 4.63 mM) | 500 (≈ 1.16 mM) | 1000 (≈ 2.31 mM) | 4000 (≈ 9.25 mM) | inactive | 4000 (≈ 9.25 mM) | 1000 (≈ 2.31 mM) |  |  | 4000 (≈ 9.25 mM) | 4000 (≈ 9.25 mM) | 1000 (≈ 2.31 mM) | inactive | inactive | inactive | inactive |  |  | 
2 | Cc1c(C)c2c(c(C)c1O)CC[C@@](C)(CCC[C@H](C)CCC[C@H](C)CCCC(C)C)O2 [ALPHA-TOCOPHEROL] | 10.1 (≈ 0.0234 mM) |  |  |  |  |  |  |  |  |  |  |  |  |  |  |  |  |  |  | 
3 | O=c1c(O[C@@H]2O[C@H](CO)[C@@H](O)[C@H](O)[C@H]2O)c(-c2ccc(O)c(O)c2)oc2cc(O)cc(O)c12 [ISOQUERCETIN] | 20.4 (≈ 0.0439 mM) | 4000 (≈ 8.61 mM) | 1000 (≈ 2.15 mM) | 1000 (≈ 2.15 mM) |  | inactive | 4000 (≈ 8.61 mM) | 2000 (≈ 4.31 mM) | inactive |  | 4000 (≈ 8.61 mM) | 4000 (≈ 8.61 mM) | 2000 (≈ 4.31 mM) | inactive | inactive | inactive |  |  |  | 4000 (≈ 8.61 mM)

Further lines, with some results ahead:

Row | EC50 [1] [µg/mL] | MIC (Staphylococcus aureus [2]) [µg/mL] | MIC [3] [µg/mL] | MIC (Bacillus spizizenii [4]) [µg/mL] | MIC (Pseudomonas aeruginosa [5]; ATCC 9027, 24 h) [µg/mL] | MIC (Escherichia coli [6]) | MIC (Candida albicans [7]) [µg/mL] | MIC (Aspergillus niger [8]) [µg/mL] | MIC (Pseudomonas aeruginosa [5]) | MIC (Escherichia coli [6]; ATCC 8739, 24 h) [µg/mL] | Compound | MBC (Staphylococcus aureus [9]) [µg/mL] | MBC [10] [µg/mL] | MBC (Bacillus spizizenii [11]) [µg/mL] | MBC (Pseudomonas aeruginosa [12]) | MBC (Escherichia coli [13]) | MBC (Candida albicans [14]) | MBC (Aspergillus niger [15]) | MBC (Pseudomonas aeruginosa [12]; ATCC 9027, 48 h) [µg/mL] | MBC (Candida albicans [14]; ATCC 10231, 120 h) [µg/mL] | MBC (Aspergillus niger [15]; ATCC 16404, 120 h) [µg/mL]
4 | > 1000 | 4000 (≈ 9.51 mM) | 1000 (≈ 2.38 mM) | 120 (≈ 0.285 mM) |  |  | 4000 (≈ 9.51 mM) | 120 (≈ 0.285 mM) | inactive | 2000 (≈ 4.76 mM) | O=C(CCc1ccc(O)cc1)c1ccc(O[C@@H]2O[C@H](CO)[C@@H](O)[C@H](O)[C@H]2O)cc1O [CONFUSOSIDE] | 4000 (≈ 9.51 mM) | 2000 (≈ 4.76 mM) | 1000 (≈ 2.38 mM) | inactive | inactive | inactive | inactive |  |  | 
5 | > 1000 | 120 (≈ 0.465 mM) | 250 (≈ 0.968 mM) | 120 (≈ 0.465 mM) | 2000 (≈ 7.74 mM) |  | 1000 (≈ 3.87 mM) | 120 (≈ 0.465 mM) |  | 4000 (≈ 15.5 mM) | O=C(CCc1ccc(O)cc1)c1ccc(O)cc1O [DAVIDIGENIN] | 500 (≈ 1.94 mM) | 500 (≈ 1.94 mM) | 500 (≈ 1.94 mM) |  | inactive |  | inactive | 4000 (≈ 15.5 mM) | 2000 (≈ 7.74 mM) | 
